From ChEMBL document CHEMBL3400137, “Glycyrrhizic acid derivatives as influenza A/H1N1 virus inhibitors” (Bioorg Med Chem Lett, 2015) come the findings set out here.

Series [1] is described as follows: Antiviral activity against influenza A virus (A/California/07/09(H1N1)) pdm09 infected in MDCK cells assessed as decrease in virus titer by hemagglutination assay in presence of 1% suspension of chicken erythrocytes. The format is functional, Influenza A virus (A/California/07/2009(H1N1)). As to conditions: read-out: CD50 (the source's name). A digest of the protocol: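 MDCK cells were pre-treated for 1 h at 37 °C with serial twofold compound dilutions in MEM containing 2 mM arginine, 2 mM glutamine and 2 μg/mL trypsin, then infected. Untreated infected cells served as control. Virus yield in the supernatant was read by end-point dilution hemagglutination. ED50 was the concentration giving a two-fold drop in virus production versus control. Values are means.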

Series [2] can be described thus: Selectivity index, CTD50 for MDCK cells to EC50 for influenza A virus (A/California/07/09(H1N1)) pdm09 infected in MDCK cells. It counts as toxicity, cell-based. As to conditions: dog; for selectivity ratio: read-out: Selectivity Index; for Selectivity Index: mdck.
Series [3] deals with MDCK. The series is described as follows: Cytotoxicity against MDCK cells assessed as reduction in cell viability after 48 hrs by MTT assay. The format is cell-based, Canis lupus familiaris. Put shortly:
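Compounds were taken from 5 mg/mL DMSO stocks and diluted twofold in MEM. They were applied to washed, serum-free MDCK monolayers (grown in MEM with 5% fetal calf serum) for 48 h at 37 °C. Cells were then PBS-washed and given 0.5 mg/mL MTT for 60 min at 37 °C in 5% CO2. Formazan was dissolved in DMSO and read at 535 nm. CTD50 was estimated from these readings. Values are means.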
On the technique in general: Formazan colour is commonly taken as a measure of viable cells.

As to `COC(=O)[C@H](Cc1ccccc1)NC(=O)[C@H]1O[C@@H](O[C@H]2[C@H](O[C@H]3CC[C@]4(C)[C@H]5C(=O)C=C6[C@@H]7C[C@@](C)(C(=O)N[C@@H](Cc8ccccc8)C(=O)OC)CC[C@]7(C)CC[C@@]6(C)[C@]5(C)CC[C@H]4C3(C)C)O[C@H](C(=O)N[C@@H](Cc3ccccc3)C(=O)OC)[C@@H](O)[C@@H]2O)[C@H](O)[C@@H](O)[C@@H]1O`, in series [1] (Influenza A virus, pdm09, MDCK), the CC50 is 133 µM. The selectivity ratio in series [2] was determined as 28.
On the same counts, the results for `COC(=O)[C@H](Cc1ccc(O)cc1)NC(=O)[C@H]1O[C@@H](O[C@H]2[C@H](O[C@H]3CC[C@]4(C)[C@H]5C(=O)C=C6[C@@H]7C[C@@](C)(C(=O)N[C@@H](Cc8ccc(O)cc8)C(=O)OC)CC[C@]7(C)CC[C@@]6(C)[C@]5(C)CC[C@H]4C3(C)C)O[C@H](C(=O)N[C@@H](Cc3ccc(O)cc3)C(=O)OC)[C@@H](O)[C@@H]2O)[C@H](O)[C@@H](O)[C@@H]1O` are 160 µM and 18.
On the same counts, the results for `CC[C@H](C)[C@H](NC(=O)[C@H]1O[C@@H](O[C@H]2[C@H](O[C@H]3CC[C@]4(C)[C@H]5C(=O)C=C6[C@@H]7C[C@@](C)(C(=O)N[C@H](C(=O)OC)[C@@H](C)CC)CC[C@]7(C)CC[C@@]6(C)[C@]5(C)CC[C@H]4C3(C)C)O[C@H](C(=O)N[C@H](C(=O)OC)[C@@H](C)CC)[C@@H](O)[C@@H]2O)[C@H](O)[C@@H](O)[C@@H]1O)C(=O)OC` are 16.4 µM and 6.
On the same counts, the results for `COC(=O)[C@H](Cc1ccccc1)NC(=O)[C@H]1O[C@@H](O[C@H]2[C@H](O[C@H]3CC[C@]4(C)[C@H]5C(=O)C=C6[C@@H]7C[C@@](C)(C(=O)O)CC[C@]7(C)CC[C@@]6(C)[C@]5(C)CC[C@H]4C3(C)C)O[C@H](C(=O)N[C@@H](Cc3ccccc3)C(=O)OC)[C@@H](O)[C@@H]2O)[C@H](O)[C@@H](O)[C@@H]1O` are 262 µM and 61.
On to `COC(=O)[C@H](Cc1ccc(O)cc1)NC(=O)[C@H]1O[C@@H](O[C@H]2[C@H](O[C@H]3CC[C@]4(C)[C@H]5C(=O)C=C6[C@@H]7C[C@@](C)(C(=O)O)CC[C@]7(C)CC[C@@]6(C)[C@]5(C)CC[C@H]4C3(C)C)O[C@H](C(=O)N[C@@H](Cc3ccc(O)cc3)C(=O)OC)[C@@H](O)[C@@H]2O)[C@H](O)[C@@H](O)[C@@H]1O`, for which, in series [1] (Influenza A virus, pdm09, MDCK), the CC50 amounted to 255 µM. For the same molecule, the selectivity ratio in series [2] is 38.
On the same counts, the results for `COC(=O)[C@@H](NC(=O)[C@H]1O[C@@H](O[C@H]2[C@H](O[C@H]3CC[C@]4(C)[C@H]5C(=O)C=C6[C@@H]7C[C@@](C)(C(=O)O)CC[C@]7(C)CC[C@@]6(C)[C@]5(C)CC[C@H]4C3(C)C)O[C@H](C(=O)N[C@H](C(=O)OC)C(C)C)[C@@H](O)[C@@H]2O)[C@H](O)[C@@H](O)[C@@H]1O)C(C)C` are 29.1 µM and 5.
Turning to `COC(=O)[C@H](Cc1c[nH]cn1)NC(=O)[C@H]1O[C@@H](O[C@H]2[C@H](O[C@H]3CC[C@]4(C)[C@H]5C(=O)C=C6[C@@H]7C[C@@](C)(C(=O)O)CC[C@]7(C)CC[C@@]6(C)[C@]5(C)CC[C@H]4C3(C)C)O[C@H](C(=O)N[C@@H](Cc3c[nH]cn3)C(=O)OC)[C@@H](O)[C@@H]2O)[C@H](O)[C@@H](O)[C@@H]1O`, the CC50 in series [1] (Influenza A virus, pdm09, MDCK) amounted to 298 µM. In addition, the selectivity ratio in series [2] stood at 15.
On the same counts, the results for `COC(=O)C[C@H](NC(=O)[C@H]1O[C@@H](O[C@H]2[C@H](O[C@H]3CC[C@]4(C)[C@H]5C(=O)C=C6[C@@H]7C[C@@](C)(C(=O)O)CC[C@]7(C)CC[C@@]6(C)[C@]5(C)CC[C@H]4C3(C)C)O[C@H](C(=O)N[C@@H](CC(=O)OC)C(=O)OC)[C@@H](O)[C@@H]2O)[C@H](O)[C@@H](O)[C@@H]1O)C(=O)OC` are 37.3 µM and 1.
On the same counts, the results for `CC1(C)[C@@H](O[C@@H]2O[C@H](C(=O)N[C@@H](CSCc3ccccc3)C(=O)O)[C@@H](O)[C@H](O)[C@H]2O[C@@H]2O[C@H](C(=O)N[C@@H](CSCc3ccccc3)C(=O)O)[C@@H](O)[C@H](O)[C@H]2O)CC[C@]2(C)[C@H]3C(=O)C=C4[C@@H]5C[C@@](C)(C(=O)O)CC[C@]5(C)CC[C@@]4(C)[C@]3(C)CC[C@@H]12` are 248 µM and 71.
In the same order, the values of `CC1(C)[C@@H](O[C@@H]2O[C@H](C(=O)N[C@@H](CCCCNC(=O)OCc3ccccc3)C(=O)O)[C@@H](O)[C@H](O)[C@H]2O[C@@H]2O[C@H](C(=O)N[C@@H](CCCCNC(=O)OCc3ccccc3)C(=O)O)[C@@H](O)[C@H](O)[C@H]2O)CC[C@]2(C)[C@H]3C(=O)C=C4[C@@H]5C[C@@](C)(C(=O)O)CC[C@]5(C)CC[C@@]4(C)[C@]3(C)CC[C@@H]12` are 155 µM and 3.
In the case of `CC1(C)[C@@H](O[C@@H]2O[C@H](C(=O)N[C@@H]3O[C@H](CO)[C@@H](O)[C@H](O)[C@H]3O)[C@@H](O)[C@H](O)[C@H]2O[C@@H]2O[C@H](C(=O)N[C@@H]3O[C@H](CO)[C@@H](O)[C@H](O)[C@H]3O)[C@@H](O)[C@H](O)[C@H]2O)CC[C@]2(C)[C@H]3C(=O)C=C4[C@@H]5C[C@@](C)(C(=O)O)CC[C@]5(C)CC[C@@]4(C)[C@]3(C)CC[C@@H]12`, the CC50 in series [1] (Influenza A virus, pdm09, MDCK) was determined as 259 µM. Moreover, in series [2], the selectivity ratio turned out to be 36.
In the same order, the values of `COC(=O)C[C@H](NC(=O)[C@H]1O[C@@H](O[C@H]2[C@H](O[C@H]3CC[C@]4(C)[C@H]5C(=O)C=C6[C@H]7C[C@@](C)(C(=O)O)CC[C@]7(C)CC[C@@]6(C)[C@]5(C)CC[C@H]4C3(C)C)O[C@H](C(=O)N[C@@H](CC(=O)OC)C(=O)OC)[C@@H](O)[C@@H]2O)[C@H](O)[C@@H](O)[C@@H]1O)C(=O)OC` are 38 µM and 4.
In the same order, the values of `COC(=O)C[C@H](NC(=O)[C@H]1O[C@@H](O[C@H]2[C@H](O[C@H]3CC[C@]4(C)[C@H]5C(=O)C=C6[C@H]7C[C@@](C)(C(=O)O)CC[C@]7(C)CC[C@@]6(C)[C@]5(C)CC[C@H]4C3(C)C)O[C@H](C(=O)N[C@@H](CC(=O)OC)C(=O)O)[C@@H](O)[C@@H]2O)[C@H](O)[C@@H](O)[C@@H]1O)C(=O)O` are 58.3 µM and 12.
On the same counts, the results for `COC(=O)[C@@]1(C)CC[C@]2(C)CC[C@]3(C)C(=CC(=O)[C@@H]4[C@@]5(C)CC[C@H](O[C@@H]6O[C@H](CO)[C@@H](O)[C@H](O)[C@H]6O[C@@H]6O[C@H](CO)[C@@H](O)[C@H](O)[C@H]6O)C(C)(C)[C@@H]5CC[C@]43C)[C@@H]2C1` are 371 µM and 5.
Turning to `CC1(C)[C@@H](O[C@@H]2O[C@H](C(=O)O)[C@@H](O)[C@H](O)[C@H]2O[C@@H]2O[C@H](C(=O)O)[C@@H](O)[C@H](O)[C@H]2O)CC[C@]2(C)C3=CC=C4[C@@H]5C[C@@](C)(C(=O)O)CC[C@]5(C)CC[C@@]4(C)[C@]3(C)CC[C@@H]12`, the CC50 in series [1] (Influenza A virus, pdm09, MDCK) turned out to be 21.4 µM. In addition, in series [2], the selectivity ratio was found to be 10.
Consider `CC1(C)[C@@H](OC2O[C@H](C(=O)O)[C@@H](O)[C@H](O)[C@H]2O[C@@H]2O[C@H](C(=O)O)[C@@H](O)[C@H](O)[C@H]2O)CC[C@]2(C)[C@H]3C(=O)C=C4C5C[C@@](C)(C(=O)O)CC[C@]5(C)CC[C@@]4(C)[C@]3(C)CC[C@@H]12` (single isomer, unassigned) [GLYCYRRHIZIN], for which the CC50 in series [1] worked out at 47.5 µM. In addition, in series [3], the EC50 worked out at 15.2 µM. Further, the “Selectivity Index” value in series [2] is reported as 3.
In the same order, the values of `CC1(C)[C@@H](O[C@H]2O[C@H](C(=O)O)[C@@H](O)[C@H](O)[C@H]2O[C@@H]2O[C@H](C(=O)O)[C@@H](O)[C@H](O)[C@H]2O)CC[C@]2(C)[C@H]3C(=O)C=C4[C@@H]5C[C@@](C)(C(=O)O)CC[C@]5(C)CC[C@@]4(C)[C@]3(C)CC[C@@H]12` [GLYCYRRHIZIN] are 365 µM, 365 µM and 1.
Regarding `CC(N)C12CC3CC(CC(C3)C1)C2` (stereo not drawn) [RIMANTADINE], in series [1] (Influenza A virus, pdm09, MDCK), the CC50 came out at 334 µM. Moreover, the selectivity ratio in series [2] was 5.

In general, EC50 refers to the midpoint of the concentration-response curve.
